Activity calls are given as the source filed them.
Columns and labels:
Mus musculus [1] = test: Anticonvulsant activity in mouse assessed as protection against maximal electroshock-induced seizures at 100 mg/kg, ip; type: functional, organism-based
Procedure, shortened: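 Mice dosed ip; maximal seizures induced by auricular electroshock (25 mA, 500 V, 50 Hz, 0.2 s). Endpoint: hind-limb tonic extension; animals without it scored protected. Read-out is number protected over number tested.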

Mus musculus [2] = test: Toxicity in mouse at 100 mg/kg, ip measured during maximal electroshock seizure test; type: organism-based; conditions: in vivo
Mus musculus [3] = test: Toxicity in mouse at 60 mg/kg, ip measured during maximal electroshock seizure test; type: organism-based; conditions: in vivo
Mus musculus [4] = test: Toxicity in mouse at 80 mg/kg, ip measured during maximal electroshock seizure test; type: organism-based; conditions: in vivo
Mus musculus [5] = test: Anticonvulsant activity in ip dosed mouse assessed as protection against maximal electroshock-induced seizures; type: functional
Procedure, shortened: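 Mice were dosed ip. Maximal seizures were induced by auricular electrodes (25 mA, 500 V, 50 Hz, 0.2 s). Absence of hind-limb tonic extension counted as protection. […] Motor impairment was scored on a 10 rpm rotarod, giving TD50 the same way.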

[6] = Neurotoxicity in ip dosed mouse assessed as motor impairment measured for one min by rotarod test; type: toxicity, organism-based; conditions: in vivo
Procedure, shortened: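 Mice trained on an accelerating rotarod, then tested at least 24 h later after ip pretreatment, on a rod turning at 10 rpm. Neurotoxicity was scored as failure to stay on the rod for one minute. Read-out is mice impaired over mice tested.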

[7] = Protection index, ratio of TD50 for neurotoxicity in ip dosed mouse by rotarod test to ED50 for anticonvulsant activity in mouse by maximal electroshock seizure test; type: toxicity, organism-based; conditions: in vivo, read-out: Ratio TD50/ED50
Mus musculus [8] = test: Anticonvulsant activity in mouse assessed as current strength required to induce tonic hind-limb extension in 50% of the animals at 30 mg/kg, ip by maximal electroshock seizure threshold test (reference value: 6.05 to 8.13 mA); type: functional
Mus musculus [9] = test: Anticonvulsant activity in mouse assessed as increase in electroconvulsive threshold at 30 mg/kg, ip by maximal electroshock seizure threshold test relative to control; type: functional
Mus musculus [10] = test: Anticonvulsant activity in mouse assessed as protection against subcutaneous pentylenetetrazole-induced seizures by measuring latency time of tonic seizures at 100 mg/kg, ip measured for 30 mins post pentylenetetrazole challenge at 0.5 hrs after compound dosing (reference value: 562.8 to 614.9 secs); type: functional
Mus musculus [11] = test: Anticonvulsant activity in mouse assessed as protection against subcutaneous pentylenetetrazole-induced seizures at 100 mg/kg, ip measured for 30 mins post pentylenetetrazole challenge at 0.5 hrs after compound dosing relative to control; type: functional
Mus musculus [12] = test: Analgesic activity in mouse assessed as decrease in time of paw licking during phase 1 at 69 mg/kg, ip measured for 5 mins by formalin test relative to control; type: functional; set-up: scale not given: the % may be the effect or the level left
Procedure, shortened: (§1)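 Formalin test in mice: 20 μL of 5% formalin injected intraplantarly into the right hind paw. Each mouse was observed alone in a glass beaker for 30 min. Time (s) spent licking or biting the injected paw was recorded at 0–5 min (acute phase) and 15–30 min (inflammatory phase).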

Mus musculus [13] = test: Analgesic activity in mouse assessed as decrease in time of paw licking during phase 2 at 69 mg/kg, ip measured for 15 to 30 mins by formalin test relative to control; type: functional; set-up: scale not given: the % may be the effect or the level left; procedure, shortened: as §1
Mus musculus [14] = test: Toxicity in mouse assessed as effect on spontaneous activity at 69 mg/kg, ip measured for 30 mins by photoresistor actometer relative to control; type: organism-based; conditions: in vivo, 0.5 h
Procedure, shortened: (§2)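 Mice dosed ip; locomotor activity by photoresistor actometers counting light-beam interruptions. Each mouse was habituated 30 min in a cage, then crossings were counted over a 30 min session. Data are mean ± SEM and % change vs control; unpaired t test.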

Mus musculus [15] = test: Neurotoxicity in mouse assessed as motor impairment by measuring time of escaping from chimney at 69 mg/kg, ip measured for 60 secs (reference value: 8.87 +/- 1.79 secs); type: toxicity, organism-based; conditions: in vivo, 1 min
Procedure, shortened: (§3)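 Mice dosed ip; trained, selected animals placed in a horizontal tube 25 cm long and 2.5 cm in diameter, then tube reversed so mice must climb out backward. Read-outs: escape time (s) ± SEM and % animals losing coordination versus control. Unpaired t test.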

Mus musculus [16] = test: Neurotoxicity in mouse assessed as motor impairment by measuring loss of coordination at 69 mg/kg, ip measured for 60 secs by chimney test relative to control; type: toxicity, organism-based; conditions: in vivo, 1 min; procedure, shortened: as §3
HepG2 [17] = test: Cytotoxicity against human HepG2 cells assessed as effect on cell viability at 10 to 250 uM after 24 hrs by MTT assay; type: cell-based; conditions: hepg2, 24 h
Procedure, shortened: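 HepG2 cells grown in MEM with 10% FBS (37 °C, 5% CO2) and seeded at 1 × 10^4. After overnight culture, exposed to 10–250 μM for 24 h. MTT for 3 h, formazan dissolved, OD 570 nm. Viability is % of control ± SEM from three independent experiments.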

HepG2 [18] = test: Cytotoxicity against human HepG2 cells assessed as effect on cell viability at 10 to 250 uM after 24 hrs by neutral red assay; type: cell-based; conditions: hepg2, 24 h
Procedure, shortened: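 HepG2 cells seeded at 5 × 10^4 per well, then after 24 h given medium with 10–250 μM for 24 h. Viability by neutral red staining, OD 570 nm. Results are % of control ± SEM, three independent experiments.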

[19] = Cytotoxicity against mouse CRL-2541 cells assessed as effect on cell viability at 10 to 250 uM after 24 hrs by MTT assay; type: cell-based
SH-SY5Y [20] = test: Cytotoxicity against human SH-SY5Y cells 10^-8 to 10^-4 M after 72 hrs by LDH release assay; type: cell-based
Procedure, shortened: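 SH-SY5Y cells grown in DMEM with 10% FBS, then seeded at 15000 per well in 1% FBS a day ahead. Treated with 10^-8 to 10^-4 M (water-dissolved) for 72 h, with vehicle controls and triton as positive control. LDH in medium read at 490 nm, expressed as % of vehicle-treated cells. Dunnett's test after one-way ANOVA.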

SH-SY5Y [21] = test: Cytotoxicity against human SH-SY5Y cells 10^-8 to 10^-4 M after 24 hrs by MTT assay; type: cell-based
SH-SY5Y [22] = test: Potentiation of H2O2-induced cytotoxicity against human SH-SY5Y cells at 10^-8 to 10^-6 M after 72 hrs by LDH release assay; type: cell-based
Procedure, shortened: (§4)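 SH-SY5Y cells in 1% FBS given 10^-8 to 10^-5 M for 72 h, with H2O2 (0.5 mM) added for the last 24 h. LDH released into medium measured at 490 nm and normalized to vehicle cells without H2O2. Dunnett's test after one-way ANOVA.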

SH-SY5Y [23] = test: Potentiation of H2O2-induced cytotoxicity against human SH-SY5Y cells at 10^-5 M after 72 hrs by LDH release assay; type: cell-based; conditions: 10 µM; procedure, shortened: as §4
SH-SY5Y [24] = test: Potentiation of H2O2-induced cytotoxicity against human SH-SY5Y cells at 10^-6 to 10^-5 M after 24 hrs by MTT assay; type: cell-based
Mus musculus [25] = test: Toxicity in mouse at 30 mg/kg, ip measured during maximal electroshock seizure test; type: organism-based; conditions: in vivo
Mus musculus [26] = test: Toxicity in mouse at 20 mg/kg, ip measured during maximal electroshock seizure test; type: organism-based; conditions: in vivo
Mus musculus [27] = test: Toxicity in mouse at 25 mg/kg, ip measured during maximal electroshock seizure test; type: organism-based; conditions: in vivo
Mus musculus [28] = test: Anticonvulsant activity in mouse assessed as current strength required to induce tonic hind-limb extension in 50% of the animals at 10 mg/kg, ip by maximal electroshock seizure threshold test (reference value: 6.05 to 8.13 mA); type: functional
Mus musculus [29] = test: Anticonvulsant activity in mouse assessed as increase in electroconvulsive threshold at 10 mg/kg, ip by maximal electroshock seizure threshold test relative to control; type: functional
Mus musculus [30] = test: Analgesic activity in mouse assessed as decrease in time of paw licking during phase 1 at 24 mg/kg, ip measured for 5 mins by formalin test relative to control; type: functional; set-up: scale not given: the % may be the effect or the level left; procedure, shortened: as §1
Mus musculus [31] = test: Analgesic activity in mouse assessed as decrease in time of paw licking during phase 2 at 24 mg/kg, ip measured for 15 to 30 mins by formalin test relative to control; type: functional; set-up: scale not given: the % may be the effect or the level left; procedure, shortened: as §1
Mus musculus [32] = test: Toxicity in mouse assessed as effect on spontaneous activity at 24 mg/kg, ip measured for 30 mins by photoresistor actometer relative to control; type: organism-based; conditions: in vivo, 0.5 h; procedure, shortened: as §2
Mus musculus [33] = test: Neurotoxicity in mouse assessed as motor impairment by measuring time of escaping from chimney at 24 mg/kg, ip measured for 60 secs (reference value: 8.87 +/- 1.79 secs); type: toxicity, organism-based; conditions: in vivo, 1 min; procedure, shortened: as §3
Mus musculus [34] = test: Neurotoxicity in mouse assessed as motor impairment by measuring loss of coordination at 24 mg/kg, ip measured for 60 secs by chimney test relative to control; type: toxicity, organism-based; conditions: in vivo, 1 min; procedure, shortened: as §3
Mus musculus [35] = test: Anticonvulsant activity in mouse assessed as current strength required to induce tonic hind-limb extension in 50% of the animals at 20 mg/kg, ip by maximal electroshock seizure threshold test (reference value: 6.05 to 8.13 mA); type: functional
Mus musculus [36] = test: Anticonvulsant activity in mouse assessed as increase in electroconvulsive threshold at 20 mg/kg, ip by maximal electroshock seizure threshold test relative to control; type: functional
Mus musculus [37] = test: Anticonvulsant activity in mouse assessed as protection against subcutaneous pentylenetetrazole-induced seizures by measuring latency time of tonic seizures at 80 mg/kg, ip measured for 30 mins post pentylenetetrazole challenge at 0.5 hrs after compound dosing (reference value: 562.8 to 614.9 secs); type: functional
Mus musculus [38] = test: Anticonvulsant activity in mouse assessed as protection against subcutaneous pentylenetetrazole-induced seizures at 80 mg/kg, ip measured for 30 mins post pentylenetetrazole challenge at 0.5 hrs after compound dosing relative to control; type: functional
Mus musculus [39] = test: Analgesic activity in mouse assessed as decrease in time of paw licking during phase 1 at 33 mg/kg, ip measured for 5 mins by formalin test relative to control; type: functional; set-up: scale not given: the % may be the effect or the level left; procedure, shortened: as §1
Mus musculus [40] = test: Analgesic activity in mouse assessed as decrease in time of paw licking during phase 2 at 33 mg/kg, ip measured for 15 to 30 mins by formalin test relative to control; type: functional; set-up: scale not given: the % may be the effect or the level left; procedure, shortened: as §1
Mus musculus [41] = test: Toxicity in mouse assessed as effect on spontaneous activity at 33 mg/kg, ip measured for 30 mins by photoresistor actometer relative to control; type: organism-based; conditions: in vivo, 0.5 h; procedure, shortened: as §2
Mus musculus [42] = test: Neurotoxicity in mouse assessed as motor impairment by measuring time of escaping from chimney at 33 mg/kg, ip measured for 60 secs (reference value: 8.87 +/- 1.79 secs); type: toxicity, organism-based; conditions: in vivo, 1 min; procedure, shortened: as §3
Mus musculus [43] = test: Neurotoxicity in mouse assessed as motor impairment by measuring loss of coordination at 33 mg/kg, ip measured for 60 secs by chimney test relative to control; type: toxicity, organism-based; conditions: in vivo, 1 min; procedure, shortened: as §3

Cc1cccc(OCCOCCN2CCCC(O)C2)c1C.Cl (stereo not given)
Activity (Mus musculus [1]): Active
Activity (Mus musculus [2]): Non-Toxic
Activity (Mus musculus [3]): Non-Toxic
Activity (Mus musculus [4]): Non-Toxic
ED50 (Mus musculus [5]): 68.7 mg/kg
TD50 at 1 min [6]: 122 mg/kg
selectivity ratio [7]: 1.77
Activity (Mus musculus [8]): 13.18 mA
Activity (Mus musculus [9]): 75.03%
Time (Mus musculus [10]): 564.8 s
Activity (Mus musculus [11]): inactive
Activity (Mus musculus [12]): 13.74%
Activity (Mus musculus [13]): 64.59%
Activity (Mus musculus [14]): 14.98%
Time (Mus musculus [15]): 4.75 s
Activity (Mus musculus [16]): 0%
Activity (HepG2 [17]): Non-Toxic
Activity (HepG2 [18]): Non-Toxic
Activity [19]: Non-Toxic
Activity (SH-SY5Y [20]): Non-Toxic
Activity (SH-SY5Y [21]): Non-Toxic
Activity (SH-SY5Y [22]): Non-Toxic
Activity (SH-SY5Y [23]): Toxic
Activity (SH-SY5Y [24]): Toxic

Cc1cccc(Cl)c1OCCOCCNCC(O)c1ccccc1 (racemic)
Activity (Mus musculus [1]): Active
Activity (Mus musculus [2]): Non-Toxic
Activity (Mus musculus [25]): Non-Toxic
Activity (Mus musculus [26]): Non-Toxic
Activity (Mus musculus [27]): Non-Toxic
ED50 (Mus musculus [5]): 23.9 mg/kg
selectivity ratio [7]: 4.3
Activity (Mus musculus [28]): 11.09 mA
Activity (Mus musculus [29]): 56.64%
Time (Mus musculus [10]): 219.6 s
Activity (Mus musculus [11]): inactive
Activity (Mus musculus [30]): 8.57%
Activity (Mus musculus [31]): 8.8%
Activity (Mus musculus [32]): 44.39%
Time (Mus musculus [33]): 3.5 s
Activity (Mus musculus [34]): 0%

Cc1cccc(OCCOCCN[C@H]2CCCC[C@@H]2O)c1C (racemic)
Activity (Mus musculus [1]): Active
Activity (Mus musculus [2]): Non-Toxic
Activity (Mus musculus [3]): Non-Toxic
ED50 (Mus musculus [5]): 32.9 mg/kg
TD50 at 1 min [6]: 47.4 mg/kg
selectivity ratio [7]: 1.44
Activity (Mus musculus [35]): 7.01 mA
Activity (Mus musculus [36]): inactive
Time (Mus musculus [37]): 596 s
Activity (Mus musculus [38]): 2.05%
Activity (Mus musculus [39]): 25.47%
Activity (Mus musculus [40]): 70.13%
Activity (Mus musculus [41]): 3.42%
Time (Mus musculus [42]): 4.13 s
Activity (Mus musculus [43]): 0%
